The text below walks through data of ChEMBL document CHEMBL1158535, “Thiazole, oxadiazole, and carboxamide derivatives of artemisinin are highly selective and potent inhibitors of Toxoplasma gondii” (J Med Chem, 2010).

Data set [1] deals with Toxoplasma gondii. As to the kind of experiment: Antiparasitic activity against Toxoplasma gondii 2F infected in HFF cells assessed as beta galactosidase activity after 5 days. To be noted: 120 h. The data set is classed as functional, organism-based. The gist of the method:
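HFF monolayers infected with β-galactosidase-expressing T. gondii 2F tachyzoites; compounds from final 320 μM serially diluted 0.5 log10, drug-free parasite control. After 4 days at 37°C/5% CO2, CPRG substrate added and incubated 1 more day. Absorbance 570-650 nm relative to parasite control. IC50 calculated; at least three independent experiments.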

Data set [2] can be described thus: Therapeutic index, ratio of TD50 for HFF cells to IC50 for Toxoplasma gondii F2. Format: cell-based. The following applies: human, read-out: TI.
Data set [3] is described as follows: Cytotoxicity against HFF after 5 days by CellTiter 96 Aqueous One Solution assay. To be noted: human, HFF cells; read-out: TD50.
In data set [4] the test system is Toxoplasma gondii. As to the kind of experiment: Antiparasitic activity against Toxoplasma gondii 2F infected in HFF cells assessed as inhibition of parasite replication at 10 uM. The data set is classed as functional, organism-based. The method, boiled down: (§1)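 HFF monolayers inoculated with tachyzoites, 2 h at 37°C/5% CO2, then compound (1, 5 or 10 μM) or DMSO added. Replication 24-26 h, then fixed, permeabilized, immunolabeled anti-p30 with DAPI. Parasites per vacuole (1, 2, 4, 8+) counted by eye in 10 random fields; reported as modal number/doublings.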

Data set [5] deals with Toxoplasma gondii. The data set can be described thus: Antiparasitic activity against Toxoplasma gondii 2F infected in HFF cells assessed as inhibition of parasite replication at 5 uM. Format: functional, organism-based. The method, boiled down:
as §1

In data set [6] the test system is Toxoplasma gondii. The data set can be described thus: Antiparasitic activity against Toxoplasma gondii 2F infected in HFF cells assessed as inhibition of parasite replication at 1 uM. Format: functional, organism-based. The method, boiled down: as §1

SMILES strings stand for the structures. Activity calls are given as the source filed them. No cut-off for these calls is given here. Bounds are passed on as bounds.

A word on the IC50: it is the midpoint of a concentration-inhibition curve.

In the case of `CSc1ccc(-c2csc(C3=C(C)[C@@H]4CC[C@@H](C)[C@@H]5CC[C@@]6(C)OO[C@@]45[C@H](O3)O6)n2)cc1`, the IC50 in data set [1] is 400 nM. Besides, the selectivity ratio in data set [2] worked out at 1410. Also, the CC50 at 120 h in data set [3] was no less than 320000 nM.

For `CC1=C(C(=O)NCc2ccc(C)cc2)O[C@@H]2O[C@@]3(C)CC[C@H]4[C@H](C)CC[C@@H]1[C@@]24OO3`, the 50% inhibitory concentration (IC50) in data set [1] worked out at 510 nM. In addition, in data set [2], the selectivity ratio was found to be 331. Also, in data set [3], the CC50 at 120 h came out at 169000 nM.

Turning to `CC1=C(C(=O)NCc2cc(F)cc(F)c2)O[C@@H]2O[C@@]3(C)CC[C@H]4[C@H](C)CC[C@@H]1[C@@]24OO3`, the IC50 in data set [1] is 360 nM. The selectivity ratio in data set [2] was determined as 1560. In data set [3], the CC50 at 120 h is no less than 320000 nM.

Consider `CC1=C(C(=O)NCc2ccc(F)c(F)c2)O[C@@H]2O[C@@]3(C)CC[C@H]4[C@H](C)CC[C@@H]1[C@@]24OO3`, for which the IC50 in data set [1] came out at 470 nM. For the same molecule, the selectivity ratio in data set [2] turned out to be 166. In data set [3], the CC50 at 120 h was 78000 nM.

For `CC1=C(c2nc(C)no2)O[C@@H]2O[C@@]3(C)CC[C@H]4[C@H](C)CC[C@@H]1[C@@]24OO3`, in data set [1], the IC50 is 840 nM. Moreover, the selectivity ratio in data set [2] came to 669. Moreover, the CC50 at 120 h in data set [3] is no less than 320000 nM.

With `CCN(CC)C(=O)C1=C(C)[C@@H]2CC[C@@H](C)[C@@H]3CC[C@@]4(C)OO[C@@]23[C@H](O1)O4`, the IC50 in data set [1] turned out to be 11000 nM. Further, the selectivity ratio in data set [2] turned out to be 2.1. Also, the CC50 at 120 h in data set [3] came to 23000 nM.

`COc1cc(Cc2cnc(N)nc2N)cc(OC)c1OC` [TRIMETHOPRIM]: the IC50 in data set [1] stood at 46000 nM. Further, in data set [2], the selectivity ratio came to 12. In addition, the CC50 at 120 h in data set [3] was no less than 320000 nM.

In the case of `CNC(=O)C1=C(C)[C@@H]2CC[C@@H](C)[C@@H]3CC[C@@]4(C)OO[C@@]23[C@H](O1)O4`, the IC50 in data set [1] was determined as 15000 nM. Further, the selectivity ratio in data set [2] came out at 37. Besides, the CC50 at 120 h in data set [3] is no less than 320000 nM.

Turning to `CC1=C(C(=O)NCc2ccc(F)cc2)O[C@@H]2O[C@@]3(C)CC[C@H]4[C@H](C)CC[C@@H]1[C@@]24OO3`, in data set [1], the IC50 is 470 nM. Besides, in data set [2], the selectivity ratio came to 153. Moreover, in data set [3], the CC50 at 120 h was found to be 72000 nM.

For `COc1ccc(-c2csc(C3=C(C)[C@@H]4CC[C@@H](C)[C@@H]5CC[C@@]6(C)OO[C@@]45[C@H](O3)O6)n2)cc1`, the IC50 in data set [1] is 750 nM. For the same molecule, the selectivity ratio in data set [2] is 25. Besides, in data set [3], the CC50 at 120 h is 19000 nM.

As for `CC1=C(C(=O)NCc2ccc(C(F)(F)F)cc2)O[C@@H]2O[C@@]3(C)CC[C@H]4[C@H](C)CC[C@@H]1[C@@]24OO3`, the IC50 in data set [1] worked out at 340 nM. Also, in data set [2], the selectivity ratio came out at 1650. Further, the CC50 at 120 h in data set [3] is no less than 320000 nM.

With `CC1=C(c2nc(-c3ccccc3)no2)O[C@@H]2O[C@@]3(C)CC[C@H]4[C@H](C)CC[C@@H]1[C@@]24OO3`, the result in data set [4], in data set [5] and in data set [6] was Active. In addition, the IC50 in data set [1] came to 440 nM. In addition, in data set [2], the selectivity ratio is 320. Also, the CC50 at 120 h in data set [3] came out at 141000 nM.

For `CC1=C(c2nc(C(C)(C)C)cs2)O[C@@H]2O[C@@]3(C)CC[C@H]4[C@H](C)CC[C@@H]1[C@@]24OO3`, the result in data set [4], in data set [5] and in data set [6] was Active. In addition, the IC50 in data set [1] was 250 nM. Besides, the selectivity ratio in data set [2] is 2250. Besides, the CC50 at 120 h in data set [3] is no less than 320000 nM.

On to `CC1=C(C(=O)NCc2ccccc2)O[C@@H]2O[C@@]3(C)CC[C@H]4[C@H](C)CC[C@@H]1[C@@]24OO3`, for which the IC50 in data set [1] came to 670 nM. The selectivity ratio in data set [2] is 839. The CC50 at 120 h in data set [3] is no less than 320000 nM.

`CC1=C(c2nc(C3CCCCC3)cs2)O[C@@H]2O[C@@]3(C)CC[C@H]4[C@H](C)CC[C@@H]1[C@@]24OO3`: in data set [1], the IC50 came out at 590 nM. In data set [2], the selectivity ratio amounted to 3. The CC50 at 120 h in data set [3] was found to be 1800 nM.

Take `CC1=C(c2nc(-c3ccc(S(C)(=O)=O)cc3)cs2)O[C@@H]2O[C@@]3(C)CC[C@H]4[C@H](C)CC[C@@H]1[C@@]24OO3`: in data set [1], the IC50 was 420 nM. In addition, the selectivity ratio in data set [2] was 1340. Also, the CC50 at 120 h in data set [3] was no less than 320000 nM.

As to `CO[C@H]1O[C@@H]2O[C@@]3(C)CC[C@H]4[C@H](C)CC[C@@H]([C@H]1C)[C@@]24OO3` [ARTEMETHER], the IC50 in data set [1] was 310 nM. Moreover, the selectivity ratio in data set [2] was 1810. For the same molecule, the CC50 at 120 h in data set [3] was no less than 320000 nM.

As to `CC1=C(C(=O)NCc2cc(Br)cc(Br)c2)O[C@@H]2O[C@@]3(C)CC[C@H]4[C@H](C)CC[C@@H]1[C@@]24OO3`, the IC50 in data set [1] came to 810 nM. Further, the selectivity ratio in data set [2] was 694. Further, the CC50 at 120 h in data set [3] was no less than 320000 nM.

For the molecule `CC1=C(c2ncc(C)s2)O[C@@H]2O[C@@]3(C)CC[C@H]4[C@H](C)CC[C@@H]1[C@@]24OO3`, the result in data set [4], in data set [5] and in data set [6] was Active. Moreover, the IC50 in data set [1] is 370 nM. Also, the selectivity ratio in data set [2] came to 1520. In addition, the CC50 at 120 h in data set [3] is no less than 320000 nM.

Consider `CC1=C(c2nc(-c3ccccc3)cs2)O[C@@H]2O[C@@]3(C)CC[C@H]4[C@H](C)CC[C@@H]1[C@@]24OO3`, for which the result in data set [4], in data set [5] and in data set [6] was Active. In data set [1], the IC50 turned out to be 340 nM. Further, the selectivity ratio in data set [2] stood at 1650. Besides, in data set [3], the CC50 at 120 h is no less than 320000 nM.

Take `CC1=C(c2nc(C)cs2)O[C@@H]2O[C@@]3(C)CC[C@H]4[C@H](C)CC[C@@H]1[C@@]24OO3`: the result in data set [4], in data set [5] and in data set [6] was Active. Besides, the IC50 in data set [1] was found to be 400 nM. Further, the selectivity ratio in data set [2] turned out to be 1410. For the same molecule, the CC50 at 120 h in data set [3] was no less than 320000 nM.

Regarding `CC1=C(c2nc(-c3ccc(C)cc3)cs2)O[C@@H]2O[C@@]3(C)CC[C@H]4[C@H](C)CC[C@@H]1[C@@]24OO3`, the IC50 in data set [1] was found to be 350 nM. Also, the selectivity ratio in data set [2] is 1610. The CC50 at 120 h in data set [3] is no less than 320000 nM.

With `CC1=C(c2nc(C)c(C)s2)O[C@@H]2O[C@@]3(C)CC[C@H]4[C@H](C)CC[C@@H]1[C@@]24OO3`, the outcome in data set [4], in data set [5] and in data set [6] was Active. The IC50 in data set [1] is 160 nM. In addition, the selectivity ratio in data set [2] stood at 240. Further, in data set [3], the CC50 at 120 h was 38000 nM.

On to `CCc1csc(C2=C(C)[C@@H]3CC[C@@H](C)[C@@H]4CC[C@@]5(C)OO[C@@]34[C@H](O2)O5)n1`, for which the IC50 in data set [1] is 400 nM. Further, the selectivity ratio in data set [2] is 1410. The CC50 at 120 h in data set [3] is no less than 320000 nM.

For the molecule `C[C@@H]1CC[C@H]2[C@@H](C)C(=O)O[C@@H]3O[C@@]4(C)CC[C@@H]1[C@]32OO4` [ARTEMISININ], the IC50 in data set [1] was found to be 640 nM. Besides, the selectivity ratio in data set [2] was 879. Also, in data set [3], the CC50 at 120 h was no less than 320000 nM.

For the molecule `CC1=C(c2nccs2)O[C@@H]2O[C@@]3(C)CC[C@H]4[C@H](C)CC[C@@H]1[C@@]24OO3`, the IC50 in data set [1] was 1100 nM. Further, in data set [2], the selectivity ratio came to 511. The CC50 at 120 h in data set [3] is no less than 320000 nM.

Take `CCNC(=O)C1=C(C)[C@@H]2CC[C@@H](C)[C@@H]3CC[C@@]4(C)OO[C@@]23[C@H](O1)O4`: the IC50 in data set [1] stood at 6800 nM. The selectivity ratio in data set [2] was found to be 38. Also, the CC50 at 120 h in data set [3] was 259000 nM.
